The text below walks through data of BindingDB's records for doi:10.1021/acsmedchemlett.0c00095 (Gilead Sciences, 2020).

The IC50 is the midpoint of a concentration-inhibition curve.

Chain of Phosphatidylinositol 3-kinase regulatory subunit alpha/4,5-bisphosphate 3-kinase catalytic subunit beta isoform (P27986 whole entry, canonical isoform): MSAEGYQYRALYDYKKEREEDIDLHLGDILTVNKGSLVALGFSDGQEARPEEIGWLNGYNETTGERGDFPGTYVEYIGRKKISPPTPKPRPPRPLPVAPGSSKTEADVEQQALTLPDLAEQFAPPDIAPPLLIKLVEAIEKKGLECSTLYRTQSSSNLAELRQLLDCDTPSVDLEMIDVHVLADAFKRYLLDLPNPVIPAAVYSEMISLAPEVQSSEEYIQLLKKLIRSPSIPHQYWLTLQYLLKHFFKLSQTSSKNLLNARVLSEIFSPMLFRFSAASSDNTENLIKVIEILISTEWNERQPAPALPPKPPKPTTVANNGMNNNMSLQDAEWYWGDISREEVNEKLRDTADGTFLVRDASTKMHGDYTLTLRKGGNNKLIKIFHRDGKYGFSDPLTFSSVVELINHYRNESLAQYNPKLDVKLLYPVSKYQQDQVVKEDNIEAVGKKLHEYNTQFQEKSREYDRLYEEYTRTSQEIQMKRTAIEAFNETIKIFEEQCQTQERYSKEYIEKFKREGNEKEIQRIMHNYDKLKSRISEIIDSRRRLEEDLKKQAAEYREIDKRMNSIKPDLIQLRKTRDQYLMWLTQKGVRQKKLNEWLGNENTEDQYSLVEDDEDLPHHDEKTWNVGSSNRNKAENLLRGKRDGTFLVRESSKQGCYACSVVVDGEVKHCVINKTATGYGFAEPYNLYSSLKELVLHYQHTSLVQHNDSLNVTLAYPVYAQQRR
Chain of Phosphatidylinositol 3-kinase regulatory subunit alpha/4,5-bisphosphate 3-kinase catalytic subunit beta isoform (P42338 whole entry, canonical isoform): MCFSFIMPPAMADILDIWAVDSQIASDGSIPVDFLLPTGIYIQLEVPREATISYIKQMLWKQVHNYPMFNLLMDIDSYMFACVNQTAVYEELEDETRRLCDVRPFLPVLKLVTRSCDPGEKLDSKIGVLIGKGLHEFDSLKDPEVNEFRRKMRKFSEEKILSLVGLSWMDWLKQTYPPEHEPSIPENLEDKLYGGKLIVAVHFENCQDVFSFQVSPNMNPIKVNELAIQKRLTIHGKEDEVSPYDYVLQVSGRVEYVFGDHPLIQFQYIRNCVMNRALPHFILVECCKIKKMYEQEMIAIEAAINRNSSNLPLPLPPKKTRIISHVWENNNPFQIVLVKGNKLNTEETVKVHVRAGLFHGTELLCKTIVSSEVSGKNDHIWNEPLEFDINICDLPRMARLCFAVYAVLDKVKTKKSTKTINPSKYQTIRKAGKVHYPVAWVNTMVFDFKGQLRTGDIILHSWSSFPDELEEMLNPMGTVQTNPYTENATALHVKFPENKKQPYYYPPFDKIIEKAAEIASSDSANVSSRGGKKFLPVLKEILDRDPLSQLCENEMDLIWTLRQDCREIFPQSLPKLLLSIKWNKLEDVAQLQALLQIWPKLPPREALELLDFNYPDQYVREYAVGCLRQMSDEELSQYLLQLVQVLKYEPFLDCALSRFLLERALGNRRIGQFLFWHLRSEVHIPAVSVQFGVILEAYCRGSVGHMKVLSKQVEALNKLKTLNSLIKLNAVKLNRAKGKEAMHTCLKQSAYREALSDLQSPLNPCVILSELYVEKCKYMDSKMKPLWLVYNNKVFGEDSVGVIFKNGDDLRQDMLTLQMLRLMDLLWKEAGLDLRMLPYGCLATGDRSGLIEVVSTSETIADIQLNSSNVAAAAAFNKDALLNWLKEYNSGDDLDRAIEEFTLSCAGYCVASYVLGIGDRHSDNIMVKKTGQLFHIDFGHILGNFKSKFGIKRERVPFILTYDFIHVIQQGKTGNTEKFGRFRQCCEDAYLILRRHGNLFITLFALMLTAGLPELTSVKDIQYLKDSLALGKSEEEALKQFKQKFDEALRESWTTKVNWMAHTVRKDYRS

The assay has as its target Phosphatidylinositol 3-kinase regulatory subunit alpha/4,5-bisphosphate 3-kinase catalytic subunit beta isoform (Homo sapiens, UniProt P27986+P42338). Nature of the assay: Inhibition of recombinant human full-length N-terminal His6-tagged p110beta/human recombinant full-length untagged p85alpha expressed in baculovirus infected Sf21 insect cells using PIP2 as substrate after 30 mins in presence of ATP at 2xKm concentration by TR-FRET assay. The gist of the method:
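Class I PI3K isoforms assayed in vitro for kinase inhibition with ATP at 2Km steady-state concentration; IC50 values averaged over at least 2 determinations.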
A general note: TR-FRET usually uses a lanthanide donor and a delayed reading to cut background.
With `Clc1cccc2c(-n3cnc4c(-c5nnc[nH]5)cc(-c5ccncc5)cc43)ccnc12`, the IC50 came to 5 nM.
The value for `Clc1cccc2c(-n3cnc4c(-c5nnc[nH]5)cc(N5CCOCC5)cc43)ccnc12` [US10214519, Example 111] was 3 nM; that for `Cc1nc2c(-c3nnc[nH]3)cc(-c3ccnc(C(F)F)c3)cc2n1-c1ccnc2c(F)ccc(F)c12` [US10227350, Compound 43] was 30 nM.
The value for `Cc1nc2c(-c3nnc[nH]3)cc(-c3cc(N)ncc3F)cc2n1-c1ccnc2c(F)ccc(F)c12` [US10227350, Compound 76] was 50 nM; that for `CNc1nccc(-c2cc(-c3nnc[nH]3)c3nc(C)n(-c4ccnc5c(F)ccc(F)c45)c3c2)c1F` [US10227350, Compound 77] was 1400 nM; that for `Cc1cc(-c2cc(-c3nnc[nH]3)c3nc(C)n(-c4ccnc5c(F)ccc(F)c45)c3c2)cc(N)n1` [US10227350, Compound 90] was 341 nM.
The value for `Cc1nc2c(-c3nnc[nH]3)cc(-c3ccnc(N)c3Cl)cc2n1-c1ccnc2c(F)ccc(F)c12` [US10227350, Compound 91] was 19 nM.
For the compound `Cc1nc2c(-c3nnc[nH]3)cc(-c3c(F)cnc(N)c3F)cc2n1-c1ccnc2c(F)ccc(F)c12` [US10227350, Compound 100], the IC50 amounted to 321 nM.
As for `Cc1nc2c(-c3nnc[nH]3)cc(-c3ccnc(N)c3)cc2n1-c1ccnc2c(F)ccc(F)c12` [US10227350, Compound 104], the IC50 is 10 nM.
In the case of `Cc1nc2c(-c3nnc[nH]3)cc(-c3ccnc(C#N)c3)cc2n1-c1ccnc2c(F)ccc(F)c12` [US10227350, Compound 113] it was 4 nM.
The value for `Cc1nc2c(-c3nnc[nH]3)cc(-c3ccncc3)cc2n1-c1ccnc2c(F)ccc(F)c12` [US10227350, Compound 140] was 6 nM; that for `Cc1cc(-c2cc(-c3nnc[nH]3)c3nc(C)n(-c4ccnc5c(F)ccc(F)c45)c3c2)ncn1` [US10227350, Compound 155] was 62 nM.
In the case of `Cc1nccc(-c2cc(-c3nnc[nH]3)c3nc(C)n(-c4ccnc5c(F)ccc(F)c45)c3c2)n1` [US10227350, Compound 156] it was 12 nM; in that of `Cc1nc2c(-c3nnc[nH]3)cc(-c3ccnc(Cl)c3)cc2n1-c1ccnc2c(F)ccc(F)c12` [US10227350, Compound 158], 7 nM.
